# Active and inactive are the calls of the source. The calls are words filed in the database; no cut-off is given here.
# Tests used:
# HepG2 [1] = experiment: Reduction of glucose consumption in insulin-resistant human HepG2 cells at 10 uM after 24 hrs by glucose oxidase method; assay type: functional, cell-based
# Summary of the method: (§1)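 HepG2 cells in DMEM (22.2 mM glucose) with 10% FBS, exposed to 0.1 μM insulin from plating for 2 days. At confluence, given fresh 22.2 mM glucose DMEM with test agents for 24 h. Medium glucose measured by glucose oxidase. Consumption = blank minus remaining glucose, normalized to MTT. Three independent experiments.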
# HepG2 [2] = experiment: Reduction of glucose consumption in insulin-resistant human HepG2 cells at 10 uM after 24 hrs by glucose oxidase method in presence of 0.1 uM of insulin; assay type: functional, cell-based; summary of the method: as §1
# 3T3-L1 [3] = experiment: Up-regulation of adiponectin expression in mouse 3T3L1 cells at 10 uM after 24 hrs by ELISA; assay type: functional
# Summary of the method: (§2)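 3T3-L1 preadipocytes grown to 2 days post-confluence. Differentiated with 0.5 mM IBMX, 0.25 μM dexamethasone and 1 μg/mL insulin for 2 days, then insulin alone for 2 days, then 10% FBS DMEM. On day 12, treated 24 h; secreted adiponectin and leptin measured by ELISA. Three independent experiments.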
# 3T3-L1 [4] = experiment: Down-regulation of […] expression in mouse 3T3L1 cells at 10 uM after 24 hrs by ELISA; assay type: functional; summary of the method: as §2
# HepG2 [5] = experiment: Reduction of glucose consumption in insulin-resistant human HepG2 cells at 10 uM after 24 hrs by glucose oxidase method in presence of 22.2 mM of glucose; assay type: functional, cell-based; summary of the method: as §1
# Rattus norvegicus [6] = experiment: Toxicity in Wistar rat high fat diet-induced NAFLD model assessed as effect on food intake at 150 mg/kg, po qd for 4 weeks; assay type: organism-based; set-up: dose 150 mg/kg, route oral; details: in vivo, 672 h
# Summary of the method: (§3)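 Male Wistar rats (160−180 g) fed high-fat diet (50.55% calories from fat), n = 10 per group. Dosed orally at 150 mg/kg/day for 4 weeks. Body, liver and fat weights and food intake recorded. Serum lipids, AST, ALT and glucose measured on a biochemistry analyzer. Fasting insulin measured by kit; adiponectin and leptin by ELISA. Mean ± SD; percent change vs HFD group.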
# Mus musculus [7] = experiment: Antiobesity activity in C57BL/6J mouse high fat diet-induced NAFLD model assessed as reduction of serum free fatty acid level at 150 mg/kg, po qd for 7 weeks; assay type: functional; set-up: scale not given: the % may be the effect or the level left
# Summary of the method: (§4)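 Male C57BL/6J mice, 3 weeks old, fed high-fat diet (60.0% calories from fat) ad libitum for 8 weeks, then randomized into groups of 10. Body weight and food intake recorded daily. Serum markers measured after sacrifice; fasting glucose included. Percent change = (V_HFD − V_treatment)/V_HFD × 100.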
# Rattus norvegicus [8] = experiment: Antiobesity activity in Wistar rat high fat diet-induced NAFLD model assessed as reduction of serum AST level at 150 mg/kg, po qd for 4 weeks; assay type: functional; summary of the method: as §3
# HepG2 [9] = experiment: Reduction of glucose consumption in insulin-resistant human HepG2 cells at 1 mM after 24 hrs by glucose oxidase method in presence of 0.1 uM of insulin; assay type: functional, cell-based; summary of the method: as §1
# Rattus norvegicus [10] = experiment: Antiobesity activity in Wistar rat high fat diet-induced NAFLD model assessed as reduction of serum insulin level at 150 mg/kg, po qd for 4 weeks; assay type: functional; set-up: scale not given: the % may be the effect or the level left; summary of the method: as §3
# Rattus norvegicus [11] = experiment: Antiobesity activity in Wistar rat high fat diet-induced NAFLD model assessed as reduction of serum triglycerides level at 150 mg/kg, po qd for 4 weeks; assay type: functional; summary of the method: as §3
# Rattus norvegicus [12] = experiment: Antiobesity activity in Wistar rat high fat diet-induced NAFLD model assessed as reduction of serum ALT level at 150 mg/kg, po qd for 4 weeks; assay type: functional; summary of the method: as §3
# Rattus norvegicus [13] = experiment: Antiobesity activity in Wistar rat high fat diet-induced NAFLD model assessed as reduction of leptin level at 150 mg/kg, po qd for 4 weeks; assay type: functional; summary of the method: as §3
# 3T3-L1 [14] = experiment: Up-regulation of adiponectin expression in mouse 3T3L1 cells at 1 mM after 24 hrs by ELISA; assay type: functional; summary of the method: as §2
# Mus musculus [15] = experiment: Antiobesity activity in C57BL/6J mouse high fat diet-induced NAFLD model assessed as reduction of postprandial glucose level at 150 mg/kg, po qd for 6 weeks by oral glucose tolerance test; assay type: functional, organism-based; set-up: dose 150 mg/kg
# Summary of the method: (§5)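 DIO C57BL/6J mice (HFD 60.0% fat) dosed orally for 6 weeks, n = 5, fasted overnight. Glucose load given either orally at 3.0 g/kg (OGTT) or intravenously at 0.5 g/kg (IGTT). Tail-vein blood sampled at 0, 15, 30, 60, 90, 120 and 180 min.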
# Mus musculus [16] = experiment: Antiobesity activity in C57BL/6J mouse high fat diet-induced NAFLD model assessed as reduction of fasting blood glucose level at 150 mg/kg, po qd for 7 weeks; assay type: functional; set-up: scale not given: the % may be the effect or the level left; summary of the method: as §4
# Mus musculus [17] = experiment: Antiobesity activity in C57BL/6J mouse high fat diet-induced NAFLD model assessed as reduction of postprandial glucose level at 150 mg/kg, po qd for 6 weeks by intravenous glucose tolerance test; assay type: functional, organism-based; set-up: dose 150 mg/kg; summary of the method: as §5
# Rattus norvegicus [18] = experiment: Antiobesity activity in Wistar rat high fat diet-induced NAFLD model assessed as reduction of fasting blood glucose level at 150 mg/kg, po qd for 4 weeks; assay type: functional; set-up: scale not given: the % may be the effect or the level left; summary of the method: as §3
# Rattus norvegicus [19] = experiment: Antiobesity activity in Wistar rat high fat diet-induced NAFLD model assessed as reduction of liver weight at 150 mg/kg, po qd for 4 weeks; assay type: functional; set-up: scale not given: the % may be the effect or the level left; summary of the method: as §3
# Rattus norvegicus [20] = experiment: Antiobesity activity in Wistar rat high fat diet-induced NAFLD model assessed as reduction of fat mass at 150 mg/kg, po qd for 4 weeks; assay type: functional; set-up: scale not given: the % may be the effect or the level left; summary of the method: as §3
# Mus musculus [21] = experiment: Antiobesity activity in C57BL/6J mouse high fat diet-induced NAFLD model assessed as reduction of fat mass in epididymal and abdominal at 150 mg/kg, po qd for 7 weeks; assay type: functional, organism-based; set-up: dose 150 mg/kg; summary of the method: as §4
# Mus musculus [22] = experiment: Antiobesity activity in C57BL/6J mouse high fat diet-induced NAFLD model assessed as reduction of serum triglycerides level at 150 mg/kg, po qd for 7 weeks; assay type: functional; set-up: scale not given: the % may be the effect or the level left; summary of the method: as §4
# Rattus norvegicus [23] = experiment: Antiobesity activity in Wistar rat high fat diet-induced NAFLD model assessed as reduction of liver total cholesterol level at 150 mg/kg, po qd for 4 weeks; assay type: functional; set-up: scale not given: the % may be the effect or the level left
# Summary of the method: (§6)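 Male Wistar rats on high-fat diet (50.55% fat), dosed orally at 150 mg/kg/day for 4 weeks, n = 10. Liver homogenized in 50 mM Tris-HCl pH 7.4 with 150 mM NaCl, 1 mM PMSF and 1 mM EDTA, then triglycerides and total cholesterol assayed. Liver sections stained with H&E to assess lipid droplets.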
# Rattus norvegicus [24] = experiment: Antiobesity activity in Wistar rat high fat diet-induced NAFLD model assessed as increase of adiponectin level at 150 mg/kg, po qd for 4 weeks; assay type: functional; summary of the method: as §3
# HepG2 [25] = experiment: Reduction of glucose consumption in insulin-resistant human HepG2 cells at 1 mM after 24 hrs by glucose oxidase method in presence of 22.2 mM of glucose; assay type: functional, cell-based; summary of the method: as §1
# Mus musculus [26] = experiment: Antiobesity activity in C57BL/6J mouse high fat diet-induced NAFLD model assessed as reduction of serum ALT level at 150 mg/kg, po qd for 7 weeks; assay type: functional; set-up: scale not given: the % may be the effect or the level left; summary of the method: as §4
# Rattus norvegicus [27] = experiment: Antiobesity activity in Wistar rat high fat diet-induced NAFLD model assessed as reduction of serum LDL-cholesterol level at 150 mg/kg, po qd for 4 weeks; assay type: functional; summary of the method: as §3
# 3T3-L1 [28] = experiment: Down-regulation of […] expression in mouse 3T3L1 cells at 1 mM after 24 hrs by ELISA; assay type: functional; summary of the method: as §2
# Mus musculus [29] = experiment: Antiobesity activity in C57BL/6J mouse high fat diet-induced NAFLD model assessed as reduction of serum LDL-cholesterol level at 150 mg/kg, po qd for 7 weeks; assay type: functional; set-up: scale not given: the % may be the effect or the level left; summary of the method: as §4
# Rattus norvegicus [30] = experiment: Antiobesity activity in Wistar rat high fat diet-induced NAFLD model assessed as reduction of serum total cholesterol level at 150 mg/kg, po qd for 4 weeks; assay type: functional; summary of the method: as §3
# Rattus norvegicus [31] = experiment: Antiobesity activity in Wistar rat high fat diet-induced NAFLD model assessed as reduction of body weight at 150 mg/kg, po qd for 4 weeks; assay type: functional; set-up: scale not given: the % may be the effect or the level left; summary of the method: as §3
# Rattus norvegicus [32] = experiment: Antiobesity activity in Wistar rat high fat diet-induced NAFLD model assessed as reduction of serum HDL-cholesterol level at 150 mg/kg, po qd for 4 weeks; assay type: functional; summary of the method: as §3
# Mus musculus [33] = experiment: Antiobesity activity in C57BL/6J mouse high fat diet-induced NAFLD model assessed as reduction of serum HDL-cholesterol level at 150 mg/kg, po qd for 7 weeks; assay type: functional; set-up: scale not given: the % may be the effect or the level left; summary of the method: as §4
# Mus musculus [34] = experiment: Antiobesity activity in C57BL/6J mouse high fat diet-induced NAFLD model assessed as reduction of body weight at 150 mg/kg, po qd for 7 weeks; assay type: functional; set-up: scale not given: the % may be the effect or the level left; summary of the method: as §4
# Rattus norvegicus [35] = experiment: Antiobesity activity in Wistar rat high fat diet-induced NAFLD model assessed as reduction of liver triglycerides level at 150 mg/kg, po qd for 4 weeks; assay type: functional; set-up: scale not given: the % may be the effect or the level left; summary of the method: as §6
structure (smiles),measurement,setting,value
O=C1NC(=O)C(=Cc2ccc(OC3CCN(C(=O)c4cccc(Cl)n4)CC3)cc2)C(=O)N1,Activity,HepG2 [1],inactive
same,Activity,HepG2 [2],inactive
N#Cc1cccnc1N1CCC(NC(=O)c2ccc(C=C3C(=O)NC(=O)NC3=O)cc2)CC1,Activity,HepG2 [1],inactive
same,Activity,HepG2 [2],inactive
O=C1NC(=O)C(=Cc2ccc(OC3CCN(C(=O)c4ccccn4)CC3)cc2)C(=O)N1,Activity,HepG2 [1],inactive
same,Activity,HepG2 [2],inactive
O=C1NC(=O)C(=Cc2ccc(OC3CCN(c4ncccc4C(F)(F)F)CC3)cc2)C(=O)N1,Activity,HepG2 [2],Active
same,Activity,3T3-L1 [3],Active
same,Activity,3T3-L1 [4],inactive
same,Activity,HepG2 [5],Active
O=C1NC(=O)C(=Cc2ccc(OC3CCN(C(=O)c4cccc5c4OC(F)(F)O5)CC3)c(F)c2)C(=O)N1,Activity,HepG2 [1],inactive
same,Activity,HepG2 [2],inactive
O=C1NC(=O)C(=Cc2ccc(OC3CCN(c4ncccc4C(F)(F)F)CC3)c(F)c2)C(=O)N1,Activity,HepG2 [1],inactive
same,Activity,HepG2 [2],inactive
COc1cc(OC2CCN(c3ncccc3C#N)CC2)cc(OC)c1C=C1C(=O)NC(=S)NC1=O,Activity,HepG2 [1],inactive
same,Activity,HepG2 [2],inactive
CN(C)C(=N)N=C(N)N [METFORMIN],Activity,Rattus norvegicus [6],Non-toxic
O=C1NC(=O)C(=Cc2ccc(OC3CCN(c4ccc([N+](=O)[O-])cn4)CC3)cc2)C(=O)N1,Activity,HepG2 [1],inactive
same,Activity,HepG2 [2],inactive
CN(C)C(=N)NC(=N)N [METFORMIN],Activity,Mus musculus [7],3.7%
same,Activity,Rattus norvegicus [8],89 U/L
same,Activity,HepG2 [9],Active
same,Activity,Rattus norvegicus [10],12.8%
same,Activity,Rattus norvegicus [11],1.6 mmol/L
same,Activity,Rattus norvegicus [12],39 U/L
same,Activity,Rattus norvegicus [13],13.6 ng/mL
same,Activity,3T3-L1 [14],125.8 pg/mL
same,Activity,Mus musculus [15],Active
same,Activity,Mus musculus [16],10.3%
same,Activity,Mus musculus [17],Active
same,Activity,Rattus norvegicus [18],19.7%
same,Activity,Rattus norvegicus [19],2.2%
same,Activity,Rattus norvegicus [20],18.1%
same,Activity,Mus musculus [21],Active
same,Activity,Mus musculus [22],29.3%
same,Activity,Rattus norvegicus [23],50%
same,Activity,Rattus norvegicus [24],198.3 µg/mL
same,Activity,HepG2 [25],Active
same,Activity,Mus musculus [26],66%
same,Activity,Rattus norvegicus [27],0.15 mmol/L
same,Activity,3T3-L1 [28],360.8 pg/mL
same,Activity,Mus musculus [29],44.4%
same,Activity,Rattus norvegicus [30],1.99 mmol/L
same,Activity,Rattus norvegicus [31],5.2%
same,Activity,Rattus norvegicus [32],0.28 mmol/L
same,Activity,Mus musculus [33],46.7%
same,Activity,Mus musculus [34],9.62%
same,Activity,Rattus norvegicus [35],48.8%
O=C1NC(=O)C(=Cc2ccc(OC3CCN(C(=O)c4cccnc4)CC3)cc2)C(=O)N1,Activity,HepG2 [1],inactive
same,Activity,HepG2 [2],inactive
O=C1NC(=O)C(=Cc2ccc(C(=O)NC3CCN(c4ccc([N+](=O)[O-])cn4)CC3)cc2)C(=O)N1,Activity,HepG2 [2],Active
same,Activity,HepG2 [5],Active
O=C1NC(=O)C(=Cc2ccc(OC3CCN(C(=O)c4ccc(Cl)cn4)CC3)cc2)C(=O)N1,Activity,HepG2 [1],inactive
same,Activity,HepG2 [2],inactive

# Source: ChEMBL document CHEMBL2176990, “Synthesis and biological evaluation of 5-benzylidenepyrimidine-2,4,6(1H,3H,5H)-trione derivatives for the treatment of obesity-related nonalcoholic fatty liver disease” (J Med Chem, 2012)
